# Measurements reported in PMC8792325 (Bioorganic & medicinal chemistry letters, 2021).
# pIC50: −log10 of the molar value.
# Legend:
# [1] = tested on: HBV replication in HepDES19 cells; assay: Mapping of the HBV replication step inhibited, in HepDES19 cells; assay type: cell-based, Hepatitis B virus; conditions: HepDES19, 6 days, ETV 1 μM, Bay 41–4109 2 μM; for encapsidated pgRNA / capsids: ENAN-34017 5 μM, 61 5 μM; for encapsidated pgRNA: Northern blot; for capsids: particle gel assay; for intracellular core protein level: Western blot
# How it was run: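 HepDES19 cells were kept with tetracycline to block pgRNA transcription (negative control) or without it to induce pgRNA and HBV DNA replication. From 24 h after tet removal, cells got DMSO, test compound (5 μM) or a type II CpAM reference (5 μM) for 6 days. Intracellular core protein was detected by Western blot with an antibody to Cp C-terminal 14 residues; β-actin was the loading control.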
# [2] = tested on: HBV replication; conditions: immortalized mouse hepatocyte line AML12HBV10; cited from earlier work
# [3] = tested on: HBV replication; conditions: human hepatoma cell line HepDES19; cited from earlier work
# [4] = Metabolic stability in mouse liver microsomes; assay type: in vitro ADME; conditions: Half-life T1/2, mouse liver microsomes
# [5] = tested on: HBV replication; assay: Anti-HBV activity, dot blot hybridization assay in AML12HBV10 cells; assay type: cell-based, Hepatitis B virus
# [6] = Mouse PK study, IV and PO; set-up: species or system mice; conditions: in vivo, 3 mg/kg
# [7] = tested on: CYP enzymes (one unnamed isoform of a panel of 9); assay: in vitro; assay type: in vitro ADME
# [8] = tested on: CYP enzymes; assay: in vitro; assay type: in vitro ADME; conditions: human, 10 μM
structure (smiles),measurement,setting,value
COC(=O)C1=C(C)NC(c2ncc(F)cc2F)=N[C@H]1c1ccc(F)cc1Cl [Bay 41–4109],encapsidated pgRNA,[1],prevented
same,capsids,[1],completely abolished capsid formation
same,intracellular core protein level,[1],induced the degradation of core protein
O=C(Nc1ccc(F)c(Cl)c1)c1cccc2c1OCCO2 [Compound 10],EC50 in AML12HBV10,[2],sub-micromolar
same,EC50 in HepDES19,[3],sub-micromolar
same,half-life,[4],< 10 min
O=C(Nc1ccc(N2CCOCC2)c(Cl)c1)c1cccc2c1OCCO2 [Compound 17],anti-HBV activity (in words),[5],loss of anti-HBV activity
O=C(Nc1ccc(O)c(Cl)c1)c1cccc2c1OCCO2 [Compound 20],anti-HBV activity (in words),[5],not active
O=C(NC1CC(F)(F)C1)c1cccc2c1OCCO2 [Compound 21],anti-HBV activity (in words),[5],lost activity
O=C(Nc1cc(F)c(F)c(F)c1)c1cccc2c1OCCO2 [Compound 29],anti-HBV activity (in words),[5],submicromolar
O=C(Nc1ccc(F)c(Cl)c1)c1cccc2c1OCCC2 [Compound 33],activity loss compared to 10,[5],about 4 fold
O=C(Nc1ccc(F)c(Cl)c1)c1cccc2nccnc12 [Compound 34],activity loss compared to 10,[5],> 10 fold
O=C(Nc1ccc(F)c(Cl)c1)c1cccc2c1OC(F)(F)O2 [Compound 37],potency increase compared to 10,[5],2 fold
"O=C1CCN(C(=O)Nc2ccc(F)c(Cl)c2)C2CCCCC12 (stereo not drawn) [Compound 61, cis-N-(3-chloro-4-fluorophenyl)-4-oxooctahydroquinoline-1(2H)-carboxamide]",clearance,[6],25.5 mL/min/kg
same,pIC50,[7],> 5.00
same,"CYP (#/9 of isoforms, > 50% of inhibition at 10 μM)",[8],1
same,encapsidated pgRNA,[1],reduced the amounts of encapsidated pgRNA
same,capsids,[1],induced the accumulation of capsids with faster electrophoresis mobility
Cc1cc(NC(=O)N2CCC(=O)[C@H]3CCCC[C@H]32)ccc1F [Compound 70],anti-HBV activity (in words),[5],submicromolar
O=C1CCN(C(=O)Nc2ccc(F)c(C(F)F)c2)[C@@H]2CCCC[C@H]12 [Compound 71],anti-HBV activity (in words),[5],submicromolar
O=C1CCN(C(=O)Nc2cccc(Cl)c2)[C@@H]2CCCC[C@H]12 [Compound 74],anti-HBV activity (in words),[5],submicromolar
C[C@@H](NS(=O)(=O)c1ccc(F)c(C(=O)Nc2ccc(F)c(F)c2)c1)C1CC1 [ENAN-34017],encapsidated pgRNA,[1],reduced the amounts of encapsidated pgRNA
same,capsids,[1],induced the accumulation of capsids with faster electrophoresis mobility
C=C1[C@H](CO)[C@@H](O)C[C@@H]1n1cnc2c(=O)[nH]c(N)nc21.O [Entecavir],encapsidated pgRNA,[1],accumulation of encapsidated pgRNA
same,capsids,[1],did not alter
same,intracellular core protein level,[1],did not alter
